Source: ChEMBL document CHEMBL3877264, “Quinolidene-rhodanine conjugates: Facile synthesis and biological evaluation” (Eur J Med Chem, 2017)
In brackets after ≈: the same amount, converted by molar mass.

Assays:
Assay type in all cases: functional
[1] = Antifungal activity against Fusarium oxysporum NCIM 1332 by standard agar method
Method in brief: (§1)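 MICs determined by standard agar method; DMSO as solvent control.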

Staphylococcus aureus [2] = test: Growth inhibition of Staphylococcus aureus NCIM 2010 at 30 ug/ml measured after 12 hrs relative to control; settings: NCIM 2010, 12 h, read-out: GI
Method in brief: (§2)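 Bacteria grown in LB at 37 °C and 180 rpm to OD 1. Compounds added to wells, then 0.1% inoculum of 1 OD culture (620 nm). Growth read as OD at 620 nm after 8 h for gram-negative and after 12 h for gram-positive strains.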

Bacillus subtilis [3] = test: Growth inhibition of Bacillus subtilis NCIM 2079 at 30 ug/ml measured after 12 hrs relative to control; settings: NCIM 2079, 12 h, read-out: GI; method in brief: as §2
Staphylococcus aureus [4] = test: Growth inhibition of Staphylococcus aureus NCIM 2010 at 10 ug/ml measured after 12 hrs relative to control; settings: NCIM 2010, 12 h, read-out: GI; method in brief: as §2
Staphylococcus aureus [5] = test: Growth inhibition of Staphylococcus aureus NCIM 2010 at 3 ug/ml measured after 12 hrs relative to control; settings: NCIM 2010, 12 h, read-out: GI; method in brief: as §2
Bacillus subtilis [6] = test: Growth inhibition of Bacillus subtilis NCIM 2079 at 10 ug/ml measured after 12 hrs relative to control; settings: NCIM 2079, 12 h, read-out: GI; method in brief: as §2
Bacillus subtilis [7] = test: Growth inhibition of Bacillus subtilis NCIM 2079 at 3 ug/ml measured after 12 hrs relative to control; settings: NCIM 2079, 12 h, read-out: GI; method in brief: as §2
Escherichia coli [8] = test: Growth inhibition of Escherichia coli NCIM 2688 at 30 ug/ml measured after 8 hrs relative to control; settings: NCIM 2688, 8 h, read-out: GI; method in brief: as §2
Escherichia coli [9] = test: Growth inhibition of Escherichia coli NCIM 2688 at 10 ug/ml measured after 8 hrs relative to control; settings: NCIM 2688, 8 h, read-out: GI; method in brief: as §2
Escherichia coli [10] = test: Growth inhibition of Escherichia coli NCIM 2688 at 3 ug/ml measured after 8 hrs relative to control; settings: NCIM 2688, 8 h, read-out: GI; method in brief: as §2
Pseudomonas fluorescens [11] = test: Growth inhibition of Pseudomonas fluorescens NCIM 2036 at 30 ug/ml measured after 8 hrs relative to control; settings: NCIM 2036, 8 h, read-out: GI; method in brief: as §2
Pseudomonas fluorescens [12] = test: Growth inhibition of Pseudomonas fluorescens NCIM 2036 at 10 ug/ml measured after 8 hrs relative to control; settings: NCIM 2036, 8 h, read-out: GI; method in brief: as §2
Pseudomonas fluorescens [13] = test: Growth inhibition of Pseudomonas fluorescens NCIM 2036 at 3 ug/ml measured after 8 hrs relative to control; settings: NCIM 2036, 8 h, read-out: GI; method in brief: as §2
Escherichia coli [14] = test: Antibacterial activity against Escherichia coli NCIM 2688 measured after 8 hrs; settings: NCIM 2688, 8 h; method in brief: as §2
Pseudomonas fluorescens [15] = test: Antibacterial activity against Pseudomonas fluorescens NCIM 2036 measured after 8 hrs; settings: NCIM 2036, 8 h; method in brief: as §2
Staphylococcus aureus [16] = test: Antibacterial activity against of Staphylococcus aureus NCIM 2010 measured after 12 hrs; settings: NCIM 2010, 12 h; method in brief: as §2
Bacillus subtilis [17] = test: Antibacterial activity against Bacillus subtilis NCIM 2079 measured after 12 hrs; settings: NCIM 2079, 12 h; method in brief: as §2
[18] = system: Mycobacterium tuberculosis; test: Growth inhibition of Mycobacterium bovis BCG ATCC 35743 at dormant stage at 30 ug/ml measured after 12 days by nitrate reductase dye based two fold dilution method relative to control; settings: BCG str. ATCC 35743, 288 h, read-out: GI
Method in brief: (§3)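 M. bovis BCG was grown in Dubos medium and assayed in Mycobacterium pheli minimal medium (pH 6.6), with compounds from DMSO stocks. Incubation lasted 8 days for active and 12 days for dormant cultures. Viability was read by nitrate reductase at 540 nm against cell-free blanks, with vehicle set as 100% growth. Primary screen was at 30, 10 and 3 µg/ml, in triplicate, mean ± SD. MIC was taken from dose-response curves.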

[19] = system: Mycobacterium tuberculosis; test: Growth inhibition of Mycobacterium bovis BCG ATCC 35743 at dormant stage at 10 ug/ml measured after 12 days by nitrate reductase dye based two fold dilution method relative to control; settings: BCG str. ATCC 35743, 288 h, read-out: GI; method in brief: as §3
[20] = system: Mycobacterium tuberculosis; test: Growth inhibition of Mycobacterium bovis BCG ATCC 35743 at dormant stage at 3 ug/ml measured after 12 days by nitrate reductase dye based two fold dilution method relative to control; settings: BCG str. ATCC 35743, 288 h, read-out: GI; method in brief: as §3
[21] = system: Mycobacterium tuberculosis; test: Growth inhibition of Mycobacterium bovis BCG ATCC 35743 at active stage measured after 8 days by nitrate reductase dye based two fold dilution method; settings: BCG str. ATCC 35743, 192 h; method in brief: as §3
[22] = system: Mycobacterium tuberculosis; test: Growth inhibition of Mycobacterium tuberculosis H37Ra ATCC 25177 at dormant stage measured after 12 days by XTT dye based two fold dilution method; settings: H37Ra ATCC 25177, 288 h
Method in brief: (§4)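 MTB H37Ra was grown in Dubos medium, then exposed in Mycobacterium pheli minimal medium (pH 6.6) to compounds dissolved in DMSO. The assay ended on day 8 (active) or day 12 (dormant). Viable cells were measured by XTT reduction menadione assay at 470 nm, blank-corrected, relative to vehicle control. Triplicates were expressed as mean ± SD. MIC came from dose-response curves.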

[23] = system: Mycobacterium tuberculosis; test: Growth inhibition of Mycobacterium bovis BCG ATCC 35743 at dormant stage measured after 12 days by nitrate reductase dye based two fold dilution method; settings: BCG str. ATCC 35743, 288 h; method in brief: as §3
[24] = system: Mycobacterium tuberculosis; test: Growth inhibition of Mycobacterium tuberculosis H37Ra ATCC 25177 at active stage measured after 8 days by XTT dye based two fold dilution method; settings: H37Ra ATCC 25177, 192 h; method in brief: as §4
Candida albicans = test: Antifungal activity against Candida albicans NCIM 3471 by standard agar method; method in brief: as §1
Aspergillus flavus = test: Antifungal activity against Aspergillus flavus NCIM 539 by standard agar method; method in brief: as §1
Aspergillus niger = test: Antifungal activity against Aspergillus niger NCIM 1196 by standard agar method; method in brief: as §1
[25] = Antifungal activity against Cryptococcus neoformans NCIM 576 by standard agar method; method in brief: as §1

Compound | MIC [1] [µg/mL] | inhibition of growth at 30 µg/mL (Staphylococcus aureus [2]) [%] | inhibition of growth at 30 µg/mL (Bacillus subtilis [3]) [%] | inhibition of growth at 10 µg/mL (Staphylococcus aureus [4]) [%] | inhibition of growth at 3 µg/mL (Staphylococcus aureus [5]) [%] | inhibition of growth at 10 µg/mL (Bacillus subtilis [6]) [%] | inhibition of growth at 3 µg/mL (Bacillus subtilis [7]) [%] | inhibition of growth at 30 µg/mL (Escherichia coli [8]) [%] | inhibition of growth at 10 µg/mL (Escherichia coli [9]) [%] | inhibition of growth at 3 µg/mL (Escherichia coli [10]) [%] | inhibition of growth at 30 µg/mL (Pseudomonas fluorescens [11]) [%] | inhibition of growth at 10 µg/mL (Pseudomonas fluorescens [12]) [%] | inhibition of growth at 3 µg/mL (Pseudomonas fluorescens [13]) [%] | MIC (Escherichia coli [14]) [µg/mL] | MIC (Pseudomonas fluorescens [15]) [µg/mL] | MIC (Staphylococcus aureus [16]) [µg/mL] | MIC (Bacillus subtilis [17]) [µg/mL] | inhibition of growth at 30 µg/mL [18] [%] | inhibition of growth at 10 µg/mL [19] [%] | MIC (Aspergillus flavus) [µg/mL] | further results
COc1ccc2cc(/C=C3\SC(=S)N(CC(=O)O)C3=O)c(Cl)nc2c1 | 75 (≈ 190 µM) | -17.7 | 6.8 | -11.3 | -13.7 | -0.0845 | 2.79 | -17.9 | 7.54 | 2.49 | 10.3 | -54.3 | 4.92 | > 30 | > 30 | > 30 | > 30 | 0.66 | 33 | 125 (≈ 317 µM) | inhibition of growth at 3 µg/mL [20]: -1.36%; IC50 [21]: > 30 µg/mL; IC90 [21]: > 30 µg/mL; IC50 [22]: > 30 µg/mL; IC90 [22]: > 30 µg/mL; IC50 [23]: > 30 µg/mL; IC90 [23]: > 30 µg/mL; IC50 [24]: > 30 µg/mL; IC90 [24]: > 30 µg/mL; MIC (Candida albicans): 50 µg/mL (≈ 127 µM); MIC (Aspergillus niger): 150 µg/mL (≈ 380 µM); MIC [25]: 100 µg/mL (≈ 253 µM)
CCOc1ccc2nc(Cl)c(/C=C3\SC(=S)N(CC(=O)O)C3=O)cc2c1 | 150 (≈ 367 µM) | -9.57 | -2.41 | -13.4 | 2.94 | -0.253 | -12.7 | 71.9 | 18.5 | 5.91 | 4.87 | 24.4 | -5.49 | > 30 | > 30 | > 30 | > 30 | 9.17 | 24.8 | 100 (≈ 245 µM) | inhibition of growth at 3 µg/mL [20]: 26.3%; IC50 [21]: > 30 µg/mL; IC90 [21]: > 30 µg/mL; IC50 [22]: > 30 µg/mL; IC90 [22]: > 30 µg/mL; IC50 [23]: > 30 µg/mL; IC90 [23]: > 30 µg/mL; IC50 [24]: > 30 µg/mL; IC90 [24]: > 30 µg/mL; MIC (Aspergillus niger): 125 µg/mL (≈ 306 µM)
COc1ccc2nc(Cl)c(/C=C3\SC(=S)N(CC(=O)O)C3=O)cc2c1 | 125 (≈ 317 µM) | -35.7 | -33.3 | -25.4 | -29.3 | -37.3 | -37 | -50.9 | -19.5 | -23.7 | -6.43 | 0.664 | -4.12 | > 30 | > 30 | > 30 | > 30 | 32 | 27.3 | 200 (≈ 507 µM) | inhibition of growth at 3 µg/mL [20]: 6.02%; IC50 [21]: > 30 µg/mL; IC90 [21]: > 30 µg/mL; IC50 [22]: > 30 µg/mL; IC90 [22]: > 30 µg/mL; IC50 [23]: > 30 µg/mL; IC90 [23]: > 30 µg/mL; IC50 [24]: > 30 µg/mL; IC90 [24]: > 30 µg/mL; MIC (Candida albicans): 150 µg/mL (≈ 380 µM); MIC [25]: 150 µg/mL (≈ 380 µM)
Clc1ccc(COC(Cn2ccnc2)c2ccc(Cl)cc2Cl)c(Cl)c1 (stereo not drawn) [MICONAZOLE] | 25 (≈ 60.1 µM) |  |  |  |  |  |  |  |  |  |  |  |  |  |  |  |  |  |  | 12.5 (≈ 30 µM) | MIC (Candida albicans): 25 µg/mL (≈ 60.1 µM); MIC (Aspergillus niger): 25 µg/mL (≈ 60.1 µM); MIC [25]: 25 µg/mL (≈ 60.1 µM)
